Experimental findings from ChEMBL document CHEMBL1140540, “Investigating the antiproliferative activity of quinoline-5,8-diones and styrylquinolinecarboxylic acids on tumor cell lines” (Bioorg Med Chem Lett, 2007) are described below.

One may read the inhibition as the drop in the measured response relative to a control, in per cent. Higher therefore signals a response far below the control. Broadly, the IC50 is the concentration needed to halve the response being measured. The low end stands for higher potency, the high end for lower potency.

Each structure is given as a SMILES string. Where only a bound is given, the exact number is not on record here.

Data set [1] deals with P388. Briefly: Antiproliferative activity against mouse P388 cells at 0.1 uM by MTT assay. It counts as functional. The method in brief:
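P388 cells in RPMI 1640 with 2 mM L-glutamine, 1.5 g/L NaHCO3, 4.5 g/L glucose, 1.0 mM pyruvate and 10% FBS, at 37 °C in 5% CO2. Plated 24 h before treatment, then 72 h exposure at a single concentration. MTT readout: 4 h MTT, DMF/SDS lysis, OD570 after 24 h. Value expressed as percent inhibition of proliferation.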
On the technique in general: Formazan colour is commonly taken as a measure of viable cells.

Data set [2] in a line: Lipophilicity, log K of the compound. It is filed as physicochemical. The note with it: HPLC. The essentials:
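Hydrophobicity determined by HPLC.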

Data set [3] concerns P388. Description: Antiproliferative activity against mouse P388 cells by MTT assay. It is filed as functional, cell-based. The method in brief: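 P388 cells in RPMI 1640 with 2 mM L-glutamine, 1.5 g/L NaHCO3, 4.5 g/L glucose, 1.0 mM pyruvate and 10% FBS, at 37 °C in 5% CO2. Plated 24 h before treatment, then exposed 72 h to varying concentrations. MTT 4 h at 37 °C, DMF/SDS lysis, OD570 after 24 h. IC50 from triplicates, 3–7 repeat experiments.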

In a further data set the test system is SK-N-MC. Briefly: Antiproliferative activity against human SK-N-MC cells by MTT assay. It counts as functional, cell-based. The method in brief: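 SK-N-MC cells in MEM with 10% (v/v) FBS, 1.0 mM sodium pyruvate, 1% non-essential amino acids, L-glutamine, penicillin/streptomycin and fungizone. Plated 24 h before dosing and exposed 72 h to varying concentrations. MTT added for 4 h at 37 °C, then DMF/SDS lysis, with OD570 read after 24 h. IC50 from triplicate wells, experiments repeated 3–7 times.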

In the data set with P388 [1], `Oc1cccc2ccc(/C=C/c3cccc(Cl)c3)nc12` showed an inhibition at 0.1 µM of 15%. Further, the “log K” value in data set [2] came to 1.5395.
On to `CCCC(=O)NC1=CC(=O)c2ccc(C)nc2C1=O`, for which half-maximal inhibition in the data set on P388 [3] (IC50) was put at 1.51 µM.
For `CC(=O)NC1=CC(=O)c2ccc(C)nc2C1=O`, the IC50 with P388 [3] was 1.61 µM; with SK-N-MC, greater than 6.25 µM. Also, the “log K” value in data set [2] was found to be 0.2227.
In the data set with P388 [3], `Cc1ccc2c(n1)C(=O)C(N)=CC2=O` returned an IC50 of 10.3 µM.
Take `O=[N+]([O-])c1cc([N+](=O)[O-])c2cccnc2c1O`: the values for the IC50 in the data set on P388 [3] and in the data set on SK-N-MC were 7.14 µM and greater than 6.25 µM, respectively. Besides, in data set [2], the “log K” value came to 0.7154.
Regarding `O=C(O)c1ccc2nc(/C=C/c3ccc(Cl)cc3)ccc2c1`, the IC50 in the data set on P388 [3] stood at 116 µM. Moreover, in data set [2], the “log K” value turned out to be 1.6043.
The corresponding values for `O=C(O)c1ccc2nc(/C=C/c3ccccc3O)ccc2c1` are 51.1 µM and 1.3842.
The corresponding values for `O=C(O)c1ccc(C(=O)O)c2nc(/C=C/c3ccccc3Br)ccc12` are 89.4 µM and 1.2062.
In the same order, the values of `COc1cccc(/C=C/c2ccc3c(C(=O)O)cccc3n2)c1` are 100 µM and 1.2263.
`O=C(O)c1ccc2nc(/C=C/c3cccc(Cl)c3)ccc2c1` yielded an IC50 in the data set with P388 [3] of 110 µM. In addition, the “log K” value in data set [2] is given as 1.6315.
In the case of `COc1cccc(/C=C/c2ccc3c(C(=O)O)ccc(C(=O)O)c3n2)c1`, testing at 0.1 µM with P388 [1] gave an inhibition of 25%. Moreover, in data set [2], the “log K” value came out at 1.1811.
Compound `O=C(O)c1cccc2nc(/C=C/c3ccc(Br)cc3)ccc12` showed an IC50 in the data set on P388 [3] of 109 µM. The “log K” value in data set [2] is 1.4397.
Compound `O=[N+]([O-])c1cc([N+](=O)[O-])c2ccc(/C=C/c3ccc(Cl)cc3)nc2c1O` showed an IC50 with P388 [3] of 7.14 µM.
Consider `COc1ccc(/C=C/c2ccc3c(NC(C)=O)cc(NC(C)=O)c(OC(C)=O)c3n2)c(OC)c1`, for which the inhibition at 0.1 µM in the data set on P388 [1] turned out to be 20%.
In the data set with P388 [3], `O=C(O)c1cc([N+](=O)[O-])c2ccc(/C=C/c3ccccc3Cl)nc2c1O` showed an IC50 of 158 µM.
In the data set on P388 [3], `Cc1ccc2c(n1)C(=O)C(NC(=O)CCc1ccccc1)=CC2=O` displayed an IC50 of 1.44 µM.
Still for that read-out and setting: the result for `Cc1ccc2c(n1)C(=O)C(NC(=O)/C=C/c1ccccc1)=CC2=O` reads 2.39 µM.
In the data set on P388 [3], `O=C(O)c1cccc2ccc(/C=C/c3ccccc3O)nc12` yielded an IC50 of 13.6 µM. In data set [2], the “log K” value came out at 1.6787.
As for `O=C(O)c1ccc(C(=O)O)c2nc(/C=C/c3ccc(Cl)cc3)ccc12`, the IC50 in the data set with P388 [3] stood at 110 µM. Also, the “log K” value in data set [2] is given as 1.2107.
`CCC(=O)NC1=CC(=O)c2ccc(C)nc2C1=O` registered an IC50 with P388 [3] of 1.43 µM.
In the data set with P388 [3], `O=C(O)c1ccc(C(=O)O)c2nc(/C=C/c3cccc(Cl)c3)ccc12` registered an IC50 of 114 µM. The “log K” value in data set [2] came out at 1.2163.
Take `COC1=CC(=O)c2ccc(C)nc2C1=O`: the IC50 in the data set on P388 [3] worked out at 6.1 µM; in the data set on SK-N-MC, 4.26 µM. Further, in data set [2], the “log K” value turned out to be 0.0907.
Compound `COc1ccc(/C=C/c2ccc3c([N+](=O)[O-])cc([N+](=O)[O-])c(O)c3n2)cc1` came in with an IC50 in the data set on P388 [3] of 79.1 µM.
In turn, `O=C(O)c1cccc2ccc(/C=C/c3ccc(Cl)cc3)nc12` showed an IC50 in the data set on P388 [3] of 15.3 µM. For the same compound, in data set [2], the “log K” value turned out to be 1.8165.
As for `O=C(O)c1cccc2nc(/C=C/c3ccccc3O)ccc12`, in the data set on P388 [1], the inhibition at 0.1 µM is 30%. Moreover, in data set [2], the “log K” value stood at 1.255.
The corresponding values for `O=C(O)c1ccc2ccc(/C=C/c3ccccc3O)nc2c1` are 30% and 1.3678.
Consider `CC(=O)Nc1cc(NC(C)=O)c2ccc(/C=C/c3ccccc3Br)nc2c1OC(C)=O`, for which 6.58 µM corresponded to half-maximal inhibition with P388 [3] (IC50).
Regarding `COc1ccc(/C=C/c2ccc3c([N+](=O)[O-])cc(C(=O)O)c(O)c3n2)cc1`, the IC50 with P388 [3] stood at 148 µM.
Compound `O=C(O)c1ccc(C(=O)O)c2nc(/C=C/c3ccccc3Cl)ccc12` registered an IC50 in the data set on P388 [3] of 114 µM. Further, the “log K” value in data set [2] stood at 1.2047.
